Experimental data: ChEMBL document CHEMBL1926564, “Design, synthesis and biological activity of original pyrazolo-pyrido-diazepine, -pyrazine and -oxazine dione derivatives as novel dual Nox4/Nox1 inhibitors” (Bioorg Med Chem, 2011)
pIC50, pKi: −log10 of the molar value.

What was measured:
NADPH oxidase 2 = molecular target: T1, NADPH oxidase 2 (Homo sapiens, UniProt P04839); assay: Antagonist activity at human NOX2 in human polymorphonuclear cell membrane assessed as inhibition of ROS production after 20 mins by cell-free amplex red assay; type: functional
T1 sequence (P04839 whole entry): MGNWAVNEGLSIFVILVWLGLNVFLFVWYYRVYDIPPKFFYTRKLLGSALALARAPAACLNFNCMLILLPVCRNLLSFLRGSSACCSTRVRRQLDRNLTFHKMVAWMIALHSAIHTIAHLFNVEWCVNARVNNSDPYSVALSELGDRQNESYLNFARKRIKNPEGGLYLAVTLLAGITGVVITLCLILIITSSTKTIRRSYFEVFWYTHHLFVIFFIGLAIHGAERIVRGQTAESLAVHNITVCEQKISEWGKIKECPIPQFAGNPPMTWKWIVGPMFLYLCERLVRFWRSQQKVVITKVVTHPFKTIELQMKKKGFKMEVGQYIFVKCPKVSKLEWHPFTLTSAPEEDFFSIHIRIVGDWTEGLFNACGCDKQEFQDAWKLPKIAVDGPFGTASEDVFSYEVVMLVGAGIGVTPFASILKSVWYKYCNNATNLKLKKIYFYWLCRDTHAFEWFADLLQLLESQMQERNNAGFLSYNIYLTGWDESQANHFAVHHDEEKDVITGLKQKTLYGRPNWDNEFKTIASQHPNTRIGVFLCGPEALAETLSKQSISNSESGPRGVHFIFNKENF
In short: (§1)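 Membranes from tetracycline-induced (24 h) Nox-expressing cells or human PMN (Nox2), sucrose-gradient purified; or xanthine oxidase. Incubated in PBS with Amplex Red, HRP and cofactors; NADPH (Nox) or xanthine starts ROS. Compound 1 nM–100 µM, 20 min at 37 °C, plate-reader. Background without membranes or agonist. Ki by Cheng-Prusoff; mean of ≥3 experiments in triplicate.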

NADPH oxidase 1 = molecular target: T2, NADPH oxidase 1 (Homo sapiens, UniProt Q9Y5S8); assay: Antagonist activity at human NOX1 expressed in CHO cell membrane coexpressing tetracylin repressor assessed as inhibition of ROS production after 20 mins by cell-free amplex red assay; type: functional; in short: as §1
T2 sequence (Q9Y5S8 whole entry): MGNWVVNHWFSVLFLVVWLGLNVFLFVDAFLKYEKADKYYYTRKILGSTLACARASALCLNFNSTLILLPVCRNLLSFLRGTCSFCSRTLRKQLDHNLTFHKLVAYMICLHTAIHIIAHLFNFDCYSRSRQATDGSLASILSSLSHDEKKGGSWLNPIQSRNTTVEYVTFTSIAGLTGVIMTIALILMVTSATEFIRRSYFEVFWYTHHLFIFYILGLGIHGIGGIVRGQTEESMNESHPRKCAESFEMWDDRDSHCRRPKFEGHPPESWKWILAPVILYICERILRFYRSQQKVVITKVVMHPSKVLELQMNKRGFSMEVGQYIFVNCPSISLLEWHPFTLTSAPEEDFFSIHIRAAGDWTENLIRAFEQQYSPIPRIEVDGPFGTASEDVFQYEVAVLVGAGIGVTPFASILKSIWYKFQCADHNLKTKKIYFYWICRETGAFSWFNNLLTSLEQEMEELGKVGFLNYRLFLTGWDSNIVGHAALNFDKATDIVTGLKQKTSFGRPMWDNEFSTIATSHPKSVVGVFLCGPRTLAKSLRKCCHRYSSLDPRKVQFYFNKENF

[1] = Clearance in human liver microsomes assessed per mg of protein at 0.5 uM; type: ADME, Microsome; settings: read-out: CLH
In short: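 Pooled rat (male Sprague Dawley) or human (mixed-sex) liver microsomes at 0.5 mg/mL final, 0.1 M phosphate pH 7.4, compound 0.5 µM final, 0.25% DMSO, 37 °C; 1 mM NADPH starts reaction. Sampled 0–45 min, methanol quench with internal standard, LC/MS-MS; intrinsic clearance from compound loss.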

[2] = molecular target: Xanthine dehydrogenase/oxidase (Homo sapiens, UniProt P47989); assay: Inhibition of xanthine oxidase assessed as inhibition of ROS production after 20 mins by cell-free amplex red assay; in short: as §1
Chain of Xanthine dehydrogenase/oxidase (P47989 whole entry): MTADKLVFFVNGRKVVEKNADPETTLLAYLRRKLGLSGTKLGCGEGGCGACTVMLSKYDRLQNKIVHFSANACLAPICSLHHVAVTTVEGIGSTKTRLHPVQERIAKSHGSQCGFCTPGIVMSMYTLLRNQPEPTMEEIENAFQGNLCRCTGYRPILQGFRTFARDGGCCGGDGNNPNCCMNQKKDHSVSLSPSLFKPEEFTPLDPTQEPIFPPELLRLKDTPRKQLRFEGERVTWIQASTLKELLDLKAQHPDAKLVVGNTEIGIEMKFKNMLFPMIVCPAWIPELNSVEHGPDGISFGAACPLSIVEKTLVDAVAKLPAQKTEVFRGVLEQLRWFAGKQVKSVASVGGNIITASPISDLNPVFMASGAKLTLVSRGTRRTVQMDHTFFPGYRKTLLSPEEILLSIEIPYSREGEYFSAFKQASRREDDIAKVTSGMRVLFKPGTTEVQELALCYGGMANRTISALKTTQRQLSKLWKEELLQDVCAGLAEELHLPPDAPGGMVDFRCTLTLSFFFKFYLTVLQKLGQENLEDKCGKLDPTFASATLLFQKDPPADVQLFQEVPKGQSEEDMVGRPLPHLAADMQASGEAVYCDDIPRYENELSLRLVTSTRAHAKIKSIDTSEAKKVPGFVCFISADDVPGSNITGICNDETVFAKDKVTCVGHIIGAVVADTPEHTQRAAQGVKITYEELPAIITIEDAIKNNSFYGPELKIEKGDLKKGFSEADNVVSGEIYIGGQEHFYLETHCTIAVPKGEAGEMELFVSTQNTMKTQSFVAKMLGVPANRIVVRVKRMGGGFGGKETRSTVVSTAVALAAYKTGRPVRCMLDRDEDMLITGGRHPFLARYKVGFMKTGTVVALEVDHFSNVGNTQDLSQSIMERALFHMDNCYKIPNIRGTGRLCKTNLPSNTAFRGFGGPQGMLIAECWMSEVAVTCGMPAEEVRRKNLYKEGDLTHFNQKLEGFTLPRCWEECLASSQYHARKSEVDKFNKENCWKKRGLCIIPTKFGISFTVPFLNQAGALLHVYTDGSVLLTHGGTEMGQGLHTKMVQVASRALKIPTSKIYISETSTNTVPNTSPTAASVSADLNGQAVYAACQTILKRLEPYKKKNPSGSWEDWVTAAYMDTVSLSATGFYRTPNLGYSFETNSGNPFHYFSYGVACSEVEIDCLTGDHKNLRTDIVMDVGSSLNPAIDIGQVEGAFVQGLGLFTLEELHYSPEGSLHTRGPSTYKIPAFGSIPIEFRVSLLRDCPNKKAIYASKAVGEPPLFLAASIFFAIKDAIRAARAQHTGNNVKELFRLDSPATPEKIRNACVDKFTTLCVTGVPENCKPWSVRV

hERG = hERG (Homo sapiens, UniProt Q12809); assay: Inhibition of hERG at 1 uM by patch clamp assay; type: toxicity
Chain of hERG (Q12809 whole entry): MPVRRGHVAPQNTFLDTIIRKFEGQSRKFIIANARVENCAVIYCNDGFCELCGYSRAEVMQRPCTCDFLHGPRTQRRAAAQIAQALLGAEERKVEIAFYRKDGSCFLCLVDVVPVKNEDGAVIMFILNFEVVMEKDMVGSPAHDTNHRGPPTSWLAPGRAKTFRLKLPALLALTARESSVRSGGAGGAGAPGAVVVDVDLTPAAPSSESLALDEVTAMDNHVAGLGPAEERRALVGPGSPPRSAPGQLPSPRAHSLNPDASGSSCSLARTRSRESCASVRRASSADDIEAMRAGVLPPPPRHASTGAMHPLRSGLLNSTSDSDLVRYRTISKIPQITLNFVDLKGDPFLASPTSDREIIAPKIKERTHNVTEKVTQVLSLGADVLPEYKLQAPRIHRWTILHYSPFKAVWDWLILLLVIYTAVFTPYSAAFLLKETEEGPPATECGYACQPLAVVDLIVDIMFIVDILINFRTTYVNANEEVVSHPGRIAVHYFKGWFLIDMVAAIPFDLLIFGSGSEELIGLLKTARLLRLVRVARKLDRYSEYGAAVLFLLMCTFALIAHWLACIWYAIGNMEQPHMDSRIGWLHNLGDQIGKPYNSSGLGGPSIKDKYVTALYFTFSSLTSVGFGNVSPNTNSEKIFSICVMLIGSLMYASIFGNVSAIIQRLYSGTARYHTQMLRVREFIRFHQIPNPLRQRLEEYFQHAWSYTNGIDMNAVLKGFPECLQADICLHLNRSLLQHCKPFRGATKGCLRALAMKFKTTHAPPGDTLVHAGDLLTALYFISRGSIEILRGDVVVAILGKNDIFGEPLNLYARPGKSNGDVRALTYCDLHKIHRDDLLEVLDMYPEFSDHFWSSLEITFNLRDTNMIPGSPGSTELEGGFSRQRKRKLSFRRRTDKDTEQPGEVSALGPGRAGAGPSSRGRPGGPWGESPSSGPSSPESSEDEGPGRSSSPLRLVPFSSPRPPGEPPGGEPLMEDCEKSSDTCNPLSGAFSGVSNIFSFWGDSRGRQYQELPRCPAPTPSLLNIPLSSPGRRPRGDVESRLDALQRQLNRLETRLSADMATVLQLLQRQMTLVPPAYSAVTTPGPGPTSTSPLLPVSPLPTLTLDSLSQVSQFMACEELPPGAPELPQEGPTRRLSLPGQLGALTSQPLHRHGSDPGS

Homo sapiens = species on record: Homo sapiens; assay: Selectivity ratio of Ki for human NOX2 to Ki for human NOX4
In short: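 Ratio of Ki values from the Amplex Red membrane ROS assay (PMN membranes for Nox2, Nox4-overexpressing membranes), NADPH-triggered, 1 nM–100 µM, 20 min at 37 °C; Ki via Cheng-Prusoff.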

Cytochrome P450 1A2 = molecular target: T3, Cytochrome P450 1A2 (Homo sapiens, UniProt P05177); assay: Inhibition of human recombinant CYP1A2 assessed as inhibition of fluorescent metabolite formation; type: ADME
T3 sequence (P05177 whole entry): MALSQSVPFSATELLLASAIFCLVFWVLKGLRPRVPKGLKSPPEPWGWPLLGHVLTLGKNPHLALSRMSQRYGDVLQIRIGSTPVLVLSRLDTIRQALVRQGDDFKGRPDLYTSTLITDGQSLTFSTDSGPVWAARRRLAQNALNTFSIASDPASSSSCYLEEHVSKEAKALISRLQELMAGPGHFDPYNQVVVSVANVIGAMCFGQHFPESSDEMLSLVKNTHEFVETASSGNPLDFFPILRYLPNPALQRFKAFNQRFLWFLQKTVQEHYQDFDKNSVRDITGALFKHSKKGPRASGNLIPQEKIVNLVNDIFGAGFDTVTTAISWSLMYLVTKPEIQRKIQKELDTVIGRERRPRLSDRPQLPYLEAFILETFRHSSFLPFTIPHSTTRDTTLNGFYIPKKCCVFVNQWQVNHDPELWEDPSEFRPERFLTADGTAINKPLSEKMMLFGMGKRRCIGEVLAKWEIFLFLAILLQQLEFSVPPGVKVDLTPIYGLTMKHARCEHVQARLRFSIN
In short: (§2)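 Compound 0.1–25 µM (0.3% DMSO) incubated with microsomes, NADPH and isoform-specific probe substrate. CYP2C19, 2C9, 2D6, 3A4 metabolites measured by mass spectrometry; CYP1A2 by fluorescent metabolite. IC50 from reduced metabolite formation versus vehicle.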

Salmonella typhimurium [3] = assay: Genotoxicity in Salmonella Typhimurium at 100 uM by AMES test; type: toxicity, organism-based; settings: salmonella enterica subsp. enterica serovar typhimurium
Salmonella typhimurium [4] = assay: Mutagenicity in Salmonella Typhimurium at 100 uM by AMES test; type: toxicity, organism-based; settings: salmonella enterica subsp. enterica serovar typhimurium
Mus musculus = assay: Antifibrotic activity in C57BL/6 mouse pulmonary fibrosis curative model assessed as reduction in bleomycin-induced collagen deposition at 10 mg/kg, po qd administered 10 days post challenge […] measured on day 25 by SIRCOL assay; type: functional
In short: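 Male C57BL/6 mice (9–10 weeks) under ketamine/xylazine given 0.0125 U bleomycin intratracheally in 40 µL saline. Daily oral dosing at 10 mL/kg in 3% DMSO then aqueous 0.5% CMC/0.25% Tween 20. Whole-lung collagen by Sircol dye binding (0.5 M acetic acid extraction overnight, 540 nm, rat-tail collagen standard), µg per lung.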

Cytochrome P450 2C19 = Cytochrome P450 2C19 (Homo sapiens, UniProt P33261); assay: Inhibition of human recombinant CYP2C19 by mass spectrophotometry; type: ADME; in short: as §2
Chain of Cytochrome P450 2C19 (P33261 whole entry): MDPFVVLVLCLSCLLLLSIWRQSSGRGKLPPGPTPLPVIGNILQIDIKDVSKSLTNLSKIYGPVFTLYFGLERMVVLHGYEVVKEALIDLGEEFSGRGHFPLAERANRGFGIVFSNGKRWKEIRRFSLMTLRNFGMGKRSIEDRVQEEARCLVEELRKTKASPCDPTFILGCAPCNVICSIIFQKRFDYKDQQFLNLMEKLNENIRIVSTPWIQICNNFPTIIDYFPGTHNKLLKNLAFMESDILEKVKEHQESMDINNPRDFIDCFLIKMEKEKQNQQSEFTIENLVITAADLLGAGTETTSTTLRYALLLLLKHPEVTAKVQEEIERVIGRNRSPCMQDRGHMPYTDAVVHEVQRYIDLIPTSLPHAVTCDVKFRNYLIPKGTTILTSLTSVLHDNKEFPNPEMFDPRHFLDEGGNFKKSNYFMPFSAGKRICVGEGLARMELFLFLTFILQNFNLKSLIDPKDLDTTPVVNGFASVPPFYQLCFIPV

Cytochrome P450 2D6 = Cytochrome P450 2D6 (Homo sapiens, UniProt P10635); assay: Inhibition of human recombinant CYP2D6 by mass spectrophotometry; type: ADME; in short: as §2
Chain of Cytochrome P450 2D6 (P10635 whole entry): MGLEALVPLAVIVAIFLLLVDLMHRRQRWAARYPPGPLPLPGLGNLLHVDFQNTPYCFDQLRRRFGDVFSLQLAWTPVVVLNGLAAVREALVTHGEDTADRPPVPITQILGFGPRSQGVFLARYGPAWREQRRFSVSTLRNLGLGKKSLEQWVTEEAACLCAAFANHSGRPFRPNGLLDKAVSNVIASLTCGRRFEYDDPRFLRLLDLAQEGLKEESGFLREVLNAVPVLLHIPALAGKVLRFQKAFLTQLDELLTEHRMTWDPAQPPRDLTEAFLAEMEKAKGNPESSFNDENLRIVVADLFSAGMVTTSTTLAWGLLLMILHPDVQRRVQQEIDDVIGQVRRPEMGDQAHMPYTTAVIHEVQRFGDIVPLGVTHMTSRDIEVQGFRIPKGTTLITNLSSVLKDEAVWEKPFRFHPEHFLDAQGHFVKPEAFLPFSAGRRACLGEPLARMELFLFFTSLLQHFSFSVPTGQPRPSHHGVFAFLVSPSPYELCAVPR

For Cl.O=c1c2c3n(c(=O)cc2[nH]n1-c1ccccc1Cl)CCCN(Cc1ccccn1)C3, the pKi (NADPH oxidase 2) was 5.94, the pKi (NADPH oxidase 1) was 6.95 and the microsomal CLint at 0.5 µM [1] was 13.9 µL/min/mg.

Cl.O=c1c2c3n(c(=O)cc2[nH]n1-c1ccccc1Cl)CCCN(Cc1ccccc1)C3 gave a pKi [2] of under 4.52, an inhibition at 1 µM (hERG) of 8.7% and a Ratio Ki (Homo sapiens) of 18.6. For the same compound, the pIC50 (Cytochrome P450 1A2) was under 4.60, the pKi (NADPH oxidase 2) was 5.87 and the Activity (Salmonella typhimurium [3]) was “Non-toxic”. For the same compound, the Activity (Salmonella typhimurium [4]) was “Non-toxic”, the inhibition in vivo at 10 mg/kg (Mus musculus) was 64% and the pKi (NADPH oxidase 1) was 7.00. It also gave a pIC50 (Cytochrome P450 2C19) of under 4.60, a pIC50 (Cytochrome P450 2D6) of under 4.60 and a microsomal CLint at 0.5 µM [1] of 35 µL/min/mg.
